From ChEMBL document CHEMBL1154032, “Substituted pyrimidines as cannabinoid CB1 receptor ligands” (Bioorg Med Chem Lett, 2009)

molecular target: Cannabinoid receptor 1 (Rattus norvegicus, UniProt P20272); assay: Displacement of [3H]CP-55940 from cannabinoid CB1 receptor in Sprague-Dawley rat cerebellar membrane by liquid scintillation spectrometry; set-up: species or system Cerebellum
Outline: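 About 10 µg membrane incubated with 3 nM [3H]CP55,940, graded ligand concentrations, TME with 0.5% fatty-acid-free BSA, 1 h at 30 °C. PEI-soaked GF/B filtration, five ice-cold washes. IC50 by nonlinear regression, triplicate.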

Sequence of Cannabinoid receptor 1 (P20272 whole entry): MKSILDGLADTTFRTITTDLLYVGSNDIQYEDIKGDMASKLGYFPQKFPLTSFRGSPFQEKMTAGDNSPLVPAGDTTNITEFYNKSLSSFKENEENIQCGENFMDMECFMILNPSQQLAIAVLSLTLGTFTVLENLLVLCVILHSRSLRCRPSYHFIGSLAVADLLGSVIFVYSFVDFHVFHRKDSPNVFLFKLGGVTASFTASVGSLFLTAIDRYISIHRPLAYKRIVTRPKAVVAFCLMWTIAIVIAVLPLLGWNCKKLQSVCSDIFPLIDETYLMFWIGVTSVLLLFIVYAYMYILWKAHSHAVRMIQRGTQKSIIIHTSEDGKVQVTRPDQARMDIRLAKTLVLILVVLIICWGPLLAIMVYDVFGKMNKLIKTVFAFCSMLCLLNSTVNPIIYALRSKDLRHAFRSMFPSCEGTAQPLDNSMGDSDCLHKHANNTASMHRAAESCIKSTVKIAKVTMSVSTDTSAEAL

| Compound | IC50 |
| --- | --- |
| C[C@H](Nc1cc(C2CCCCC2)ncn1)[C@@H](Cc1ccc(Cl)cc1)c1cccc(Br)c1 | 63.1 nM |
| C[C@H](Nc1cc(NC2CCCCC2)nc(C(F)(F)F)n1)[C@@H](Cc1ccc(Cl)cc1)c1cccc(Br)c1 | 22.4 nM |
| CC[C@H](Nc1cc(N2CCCCC2)ncn1)[C@@H](Cc1ccc(Cl)cc1)c1cccc(Br)c1 | 285 nM |
| C[C@H](Nc1cc(N2CCCCC2)nc(C(F)(F)F)n1)[C@@H](Cc1ccc(Cl)cc1)c1cccc(Br)c1 | 196 nM |
| C[C@H](Nc1cc(Nc2ccc(F)cc2)ncn1)[C@@H](Cc1ccc(Cl)cc1)c1cccc(Br)c1 | 97.8 nM |
| Cc1nc(NC2CCCCCC2)cc(N[C@@H](C)[C@@H](Cc2ccc(Cl)cc2)c2cccc(Br)c2)n1 | 66.5 nM |
| C[C@H](Nc1cc(N2CCCCCC2)ncn1)[C@@H](Cc1ccc(Cl)cc1)c1cccc(Br)c1 | 94.4 nM |
| CCCCCNc1cc(N[C@@H](C)[C@@H](Cc2ccc(Cl)cc2)c2cccc(Br)c2)ncn1 | 195 nM |
| CCCNc1cc(N[C@@H](C)[C@@H](Cc2ccc(Cl)cc2)c2cccc(Br)c2)ncn1 | 48.1 nM |
| CSc1nc(NC2CCCCCC2)cc(N[C@@H](C)[C@@H](Cc2ccc(Cl)cc2)c2cccc(Br)c2)n1 | 33 nM |
| C[C@H](Nc1cc(NC2CCCC2)ncn1)[C@@H](Cc1ccc(Cl)cc1)c1cccc(Br)c1 | 24.7 nM |
| C[C@H](Nc1cc(NC2CCCCC2)ncn1)[C@@H](Cc1ccc(Cl)cc1)c1cccc(Br)c1 | 27.6 nM |
| CCCCNc1cc(N[C@@H](C)[C@@H](Cc2ccc(Cl)cc2)c2cccc(Br)c2)nc(C(F)(F)F)n1 | 43.5 nM |
| C[C@H](Nc1cc(NC2CCCCCC2)ncn1)[C@@H](Cc1ccc(Cl)cc1)c1cccc(Br)c1 | 45.3 nM |
| CCC(CC)Nc1cc(N[C@@H](C)[C@@H](Cc2ccc(Cl)cc2)c2cccc(Br)c2)ncn1 | 93.6 nM |
| CC(C)CCNc1cc(N[C@@H](C)[C@@H](Cc2ccc(Cl)cc2)c2cccc(Br)c2)ncn1 | 113 nM |

| Compound | IC50 |
| --- | --- |
| CC[C@H](Nc1cc(NC2CCCCC2)ncn1)[C@@H](Cc1ccc(Cl)cc1)c1cccc(Br)c1 | 569 nM |
| C[C@H](Nc1cc(NCC2CCCCC2)ncn1)[C@@H](Cc1ccc(Cl)cc1)c1cccc(Br)c1 | 70.5 nM |
| Cc1nc(N[C@@H](C)[C@@H](Cc2ccc(Cl)cc2)c2cccc(Br)c2)cc(N(C)C)n1 | 130 nM |
| CC1CCN(c2cc(N[C@@H](C)[C@@H](Cc3ccc(Cl)cc3)c3cccc(Br)c3)ncn2)CC1 | 76.5 nM |
| C[C@H](Nc1cc(N2CCC(C(F)(F)F)CC2)ncn1)[C@@H](Cc1ccc(Cl)cc1)c1cccc(Br)c1 | 75 nM |
| C[C@H](Nc1cc(N2CCOCC2)ncn1)[C@@H](Cc1ccc(Cl)cc1)c1cccc(Br)c1 | 69.3 nM |
| CCCCc1cc(N[C@@H](C)[C@@H](Cc2ccc(Cl)cc2)c2cccc(Br)c2)ncn1 | 73.8 nM |
| C[C@H](Nc1cc(NCc2ccccn2)ncn1)[C@@H](Cc1ccc(Cl)cc1)c1cccc(Br)c1 | 264 nM |
| CCCCCCOc1cc(N[C@@H](C)[C@@H](Cc2ccc(Cl)cc2)c2cccc(Br)c2)ncn1 | 135 nM |
| CCCCOc1cc(N[C@@H](C)[C@@H](Cc2ccc(Cl)cc2)c2cccc(Br)c2)ncn1 | 76.6 nM |
| CCN(C)c1cc(N[C@@H](C)[C@@H](Cc2ccc(Cl)cc2)c2cccc(Br)c2)ncn1 | 106 nM |
| CC[C@H](Nc1cc(NC2CCCCCC2)ncn1)[C@@H](Cc1ccc(Cl)cc1)c1cccc(Br)c1 | 636 nM |
| CCCCCOc1cc(N[C@@H](C)[C@@H](Cc2ccc(Cl)cc2)c2cccc(Br)c2)ncn1 | 203 nM |
| CCCCCCNc1cc(N[C@@H](C)[C@@H](Cc2ccc(Cl)cc2)c2cccc(Br)c2)ncn1 | 342 nM |
| CCCCNc1cc(N[C@@H](C)[C@@H](Cc2ccc(Cl)cc2)c2cccc(Br)c2)nc(SC)n1 | 69.6 nM |
| C[C@H](Nc1cc(NCC2CCCO2)ncn1)[C@@H](Cc1ccc(Cl)cc1)c1cccc(Br)c1 (some centres not stated) | 115 nM |

The remaining molecules from weak to strong by IC50, led by results:

| IC50 | Compound |
| --- | --- |
| 1540 nM | Clc1ccc(C[C@H](CNc2cc(NC3CCCCCC3)ncn2)c2cccc(Br)c2)cc1 |
| 283 nM | CC1CC(C)CN(c2cc(N[C@@H](C)[C@@H](Cc3ccc(Cl)cc3)c3cccc(Br)c3)ncn2)C1 (some centres not stated) |
| 195 nM | C[C@H](Nc1cc(NCc2ccccc2)ncn1)[C@@H](Cc1ccc(Cl)cc1)c1cccc(Br)c1 |
| 160 nM | Cc1nc(NCc2ccc(C(F)(F)F)cc2)cc(N[C@@H](C)[C@@H](Cc2ccc(Cl)cc2)c2cccc(Br)c2)n1 |
| 155 nM | CC(C)CNc1cc(N[C@@H](C)[C@@H](Cc2ccc(Cl)cc2)c2cccc(Br)c2)ncn1 |
| 136 nM | COc1cc(N[C@@H](C)[C@@H](Cc2ccc(Cl)cc2)c2cccc(Br)c2)ncn1 |
| 136 nM | C[C@H](Nc1cc(OCC2CCCCC2)ncn1)[C@@H](Cc1ccc(Cl)cc1)c1cccc(Br)c1 |
| 116 nM | C[C@H](Nc1cc(N2CCCC2)ncn1)[C@@H](Cc1ccc(Cl)cc1)c1cccc(Br)c1 |
| 109 nM | CSc1nc(N[C@@H](C)[C@@H](Cc2ccc(Cl)cc2)c2cccc(Br)c2)cc(N2CCCCC2)n1 |
| 103 nM | CCCCC(CC)CNc1cc(N[C@@H](C)[C@@H](Cc2ccc(Cl)cc2)c2cccc(Br)c2)ncn1 (some centres not stated) |
| 98.6 nM | Cc1nc(NC2CCCC2)cc(N[C@@H](C)[C@@H](Cc2ccc(Cl)cc2)c2cccc(Br)c2)n1 |
| 95.3 nM | C[C@H](Nc1cc(OC2CCCCC2)ncn1)[C@@H](Cc1ccc(Cl)cc1)c1cccc(Br)c1 |
| 82 nM | CCCCNc1cc(N[C@@H](C)[C@@H](Cc2ccc(Cl)cc2)c2cccc(Br)c2)nc(C)n1 |
| 71.1 nM | Clc1ccc(C[C@H](CNc2cc(N3CCCCC3)ncn2)c2cccc(Br)c2)cc1 |
| 67.4 nM | C[C@H](Nc1cc(Nc2ccccc2)ncn1)[C@@H](Cc1ccc(Cl)cc1)c1cccc(Br)c1 |
| 63.2 nM | CC[C@H](Nc1cc(NC2CCCC2)ncn1)[C@@H](Cc1ccc(Cl)cc1)c1cccc(Br)c1 |
| 59.3 nM | CCCCCNc1cc(N[C@@H](C)[C@@H](Cc2ccc(Cl)cc2)c2cccc(Br)c2)nc(C(F)(F)F)n1 |
| 57.3 nM | CSc1nc(NC2CCCCC2)cc(N[C@@H](C)[C@@H](Cc2ccc(Cl)cc2)c2cccc(Br)c2)n1 |
| 39.8 nM | C[C@H](Nc1cc(C2CCCC2)ncn1)[C@@H](Cc1ccc(Cl)cc1)c1cccc(Br)c1 |
| 38.9 nM | C[C@H](Nc1cc(NC2CCCCCC2)nc(C(F)(F)F)n1)[C@@H](Cc1ccc(Cl)cc1)c1cccc(Br)c1 |
| 28.9 nM | Cc1nc(N[C@@H](C)[C@@H](Cc2ccc(Cl)cc2)c2cccc(Br)c2)cc(N2CCCCC2)n1 |
| 22.1 nM | Cc1nc(NC2CCCCC2)cc(N[C@@H](C)[C@@H](Cc2ccc(Cl)cc2)c2cccc(Br)c2)n1 |
| 21 nM | C[C@H](Nc1cc(N2CCCCC2)ncn1)[C@@H](Cc1ccc(Cl)cc1)c1cccc(Br)c1 |
| 16.3 nM | CCCCNc1cc(N[C@@H](C)[C@@H](Cc2ccc(Cl)cc2)c2cccc(Br)c2)ncn1 |

molecular target: Cannabinoid receptor 2 (Homo sapiens, UniProt P34972); assay: Displacement of [3H]WIN-55212-2 from human recombinant CB2 receptor expressed in CHOK1 cells by liquid scintillation spectrometry; format: cell-based, CHO-K1
Outline: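 Membranes from CHO K-1 cells transfected with human CB2, prepared as for brain tissue (TME buffer pH 7.4, 48,000g spin). About 10 µg membrane incubated with 3 nM [3H]WIN55,212-2 and graded ligand concentrations in TME with 0.5% fatty-acid-free BSA, 1 h at 30 °C. Filtered over PEI-soaked GF/B, washed five times ice-cold. IC50 from nonlinear regression, triplicate.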

Sequence of Cannabinoid receptor 2 (P34972 whole entry): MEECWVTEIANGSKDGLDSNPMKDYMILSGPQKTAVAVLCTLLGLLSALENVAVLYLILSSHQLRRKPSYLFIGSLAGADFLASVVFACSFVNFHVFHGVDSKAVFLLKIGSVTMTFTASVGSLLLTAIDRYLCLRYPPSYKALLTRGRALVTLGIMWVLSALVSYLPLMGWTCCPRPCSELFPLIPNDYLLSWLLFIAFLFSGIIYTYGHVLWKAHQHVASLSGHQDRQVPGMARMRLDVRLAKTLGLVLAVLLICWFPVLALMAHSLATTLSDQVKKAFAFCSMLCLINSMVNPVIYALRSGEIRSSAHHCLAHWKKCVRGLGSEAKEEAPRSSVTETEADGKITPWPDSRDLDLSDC

| IC50 | Compound |
| --- | --- |
| 2960 nM | CCCCNc1cc(N[C@@H](C)[C@@H](Cc2ccc(Cl)cc2)c2cccc(Br)c2)ncn1 |
